The subject of assay [1] is Rattus norvegicus. In words: Ability to induce locomotion in rats rendered akinetic by bilateral anterolateral hyphalamic injection of 6-OHDA at 2.5 mg/kg dose after sc administration. The assay is classed as functional. To be noted: route subcutaneous. A digest of the protocol: (§1)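 Male Sprague-Dawley rats with 6-OHDA lesions of the anterolateral hypothalamus on both sides; tested 4 days after lesioning. Compound given sc, then rats placed in an open field. Ambulation recorded in 2-min periods across 2 h; one score = all four limbs placed in one square. Readout is the cumulative ambulation score (mean ± SEM).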

The next assay has as its system Mus musculus. In words: Compound was tested for its ability to antagonize the catalepsy produced in mice after sc administration. The assay is classed as functional. A digest of the protocol: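 Male Swiss albino mice (21-25 g), groups of 10-12. Reserpine 5 mg/kg ip given 17 h before sc test drug. Catalepsy checked before dosing and at 0.5, 1, 2, 3.5 and 5 h: mouse placed on a rubber stopper (5 cm diameter, 2.5 cm high) for 3 min; staying on counts as cataleptic. Quantal ED50 = dose reversing catalepsy in 50% of mice.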

Assay [2] relates to Rattus norvegicus. In words: Effect of pretreatment with alpha-MPT on the rotational behavior induced by the compound (5 mg/kg, sc) in rats with 6-OHDA induced lesions (indicates that it acted directly on DA receptors). It counts as functional.
Assay [3] has as its system Rattus norvegicus. In words: Compound was evaluated for its ability to induce locomotion in rats rendered akinetic by bilateral anterolateral hyphalamic injection of 6-OHDA at 30 mg/kg dose after sc administration; I=Inactive. It counts as functional, organism-based. Set-up: dose 30 mg/kg. A digest of the protocol:
as §1

In assay [4] the test system is Rattus norvegicus. In words: Contralateral turning characteristic was measured in rat at 5 po mg/kg dose. The assay is classed as functional. The gist of the method:
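Male Sprague-Dawley rats with unilateral 6-OHDA lesions of the nigrostriatal pathway, in groups of 4-5, were reused at intervals of at least 1 week. After dosing, each rat was placed straight into a rotometer and recorded continuously until rotation ceased. Result is total contralateral turns, mean ± SEM. Doses refer to the base.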

Assay [5] deals with Rattus norvegicus. In words: Compound was evaluated for its ability to induce locomotion in rats rendered akinetic by bilateral anterolateral hyphalamic injection of 6-OHDA at 10 Po mg/kg dose after sc administration. It counts as functional. The gist of the method:
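Male Sprague-Dawley rats with bilateral 6-OHDA lesions of the anterolateral hypothalamus were tested 4 days after lesioning, dosed, and placed in an open field. Ambulation (all four limbs placed in one square = one score) was counted over six 2-min periods within 2 h. Result is the cumulative ambulation score, mean ± SEM. Doses refer to the base.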

The test system of assay [6] is Rattus norvegicus. In words: Compound was evaluated for its ability to induce locomotion in rats rendered akinetic by bilateral anterolateral hyphalamic injection of 6-OHDA at 10 mg/kg dose after sc administration. The assay is classed as functional. To be noted: route subcutaneous. A digest of the protocol:
as §1

The target in assay [7] is Dopamine receptor (Rattus norvegicus) (UniProt P25115+P19020+P30729+P18901+P61169). In words: Dopamine receptor agonistic activity measured as Contralateral turning characteristic was measured in rat at 2.5 Sc mg/kg dose. The assay is classed as functional, organism-based. The gist of the method: (§2)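 Male Sprague-Dawley rats with unilateral 6-OHDA nigrostriatal lesions, groups of 4-5, reused at least 1 week apart. Dosed po or sc as stated, placed at once in a rotometer, and rotation recorded continuously until it stopped. Readout is total contralateral turns (mean ± SEM). Doses given as base.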

For assay [8], the system named is Rattus norvegicus. In words: Contralateral turning characteristic of dopamine agonist was measured in rat at 10 Sc mg/kg dose. The assay is classed as functional. The gist of the method:
as §2

Assay [9] has as its system Rattus norvegicus. In words: Compound was evaluated for its ability to induce locomotion in rats rendered akinetic by bilateral anterolateral hyphalamic injection of 6-OHDA at 2.5 mg/kg dose after sc administration. As to conditions: route subcutaneous. The assay is classed as functional. A digest of the protocol: as §1
Assay [10] has as its system Rattus norvegicus. In words: Contralateral turning characteristic of dopamine agonist was measured in rat at 10 Po mg/kg dose. It counts as functional. The gist of the method: as §2

The record followed here is ChEMBL document CHEMBL1123170, “Drug design via pharmacophore identification. Dopaminergic activity of 3H-benz[e]indol-8-amines and their mode of interaction with the dopamine receptor” (1986).

Activity calls are given as the source filed them. No cut-off for these calls is given here. Some results are limits rather than exact numbers.

Usually ED50 stands for the midpoint of the dose-response relation. A higher ED50 goes with weaker potency. With `CCCN(CCC)C1CCc2ccc3[nH]ccc3c2C1` (stereo not given), in the assay with Rattus norvegicus [1], the Ambulation score is recorded as 287. This compound also displayed an ED50 in the assay with Mus musculus of 2.3 mg/kg. In addition, the Activity in the assay on Rattus norvegicus [2] is on record as 3460.
For `CN(C)C1CCc2ccc3c(ccn3C)c2C1` (stereo not given), in the assay with Rattus norvegicus [3], the Ambulation score entry is “inactive”. In addition, the ED50 in the assay on Mus musculus was over 30 mg/kg.
`CC(C)C[C@H]1C(=O)N2CCC[C@H]2[C@]2(O)O[C@](NC(=O)[C@@H]3C=C4c5cccc6[nH]c(Br)c(c56)C[C@H]4N(C)C3)(C(C)C)C(=O)N12` [BROMOCRIPTINE] came in with an Activity with Rattus norvegicus [4] of 1805. In the assay with Mus musculus, this compound returned an ED50 of 2.3 mg/kg. Moreover, in the assay with Rattus norvegicus [5], the Ambulation score came out at 112.
Compound `CCCN(CCC)C1CCc2ccc3c(ccn3C)c2C1` (stereo not given) registered an Ambulation score in the assay on Rattus norvegicus [6] of under 100. Further, the Activity in assay [7] was under 300. Besides, it took a dose of 5 mg/kg to reach the 50% effect level in the assay with Mus musculus (ED50).
Take `CN(C)C1CCc2ccc3[nH]ccc3c2C1` (stereo not given): the Activity in the assay on Rattus norvegicus [8] came out at 4540; in the assay on Rattus norvegicus [10], 4947. In addition, it took a dose of 5.8 mg/kg to reach the 50% effect level in the assay with Mus musculus (ED50). In the assay on Rattus norvegicus [9], this compound gave an Ambulation score of 378.
